Measured values from ChEMBL document CHEMBL1150316, “Arylethynyltriazole acyclonucleosides inhibit hepatitis C virus replication” (Bioorg Med Chem Lett, 2008).
Converted amounts (≈) assume the structure as drawn.

How the values were obtained:
[1] = Cytotoxicity against human Huh-5-2 cells; type: cell-based
Outline: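 Exponentially growing Huh-5-2 cells treated with compound. CC50 taken as the concentration that inhibits cell proliferation by 50%.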

[2] = system: Hepatitis C virus; assay: Antiviral activity against Hepatitis C virus infected human Huh-5-2 cells assessed as inhibition of luciferase activity after 4 days by RNA replicon assay; type: functional, organism-based, Hepacivirus hominis; settings: Huh-5-2, 96 h
Outline: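 Huh-5-2 subgenomic HCV replicon cells seeded 5000/well in complete DMEM with 250 µg/mL G418, 24 h at 37 °C (5% CO2). Threefold serial compound dilutions then added in DMEM without G418, 4 days at 37 °C. Replication read as luciferase activity (Steady-Glo). EC50 = concentration giving 50% inhibition of luciferase signal.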

[3] = system: PaCa; assay: Cytotoxicity against human MIA PaCa cells upto 200 uM by MTT assay; type: functional, cell-based
Outline: (§1)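 MiaPaCa, Capan-2 and PC-3 cells tested by MTT assay at concentrations up to 200 µM.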

[4] = system: PC-3; assay: Cytotoxicity against human PC3 cells upto 200 uM by MTT assay; type: functional, cell-based; outline: as §1
[5] = system: Capan-2; assay: Cytotoxicity against human Capan2 cells upto 200 uM by MTT assay; type: functional, cell-based; outline: as §1
[6] = system: Huh-5-2; assay: Cytotoxicity against human Huh-5-2 cells at 50 ug/ml; type: cell-based
[7] = system: Hepatitis C virus; assay: Antiviral activity against Hepatitis C virus infected human Huh-9-13 cells assessed as reduction of HCV RNA level after 4 days by RT-PCR; type: functional, organism-based, Hepacivirus hominis; settings: 96 h
Outline: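 Huh-9-13 replicon cells seeded 5000/well in complete DMEM with 1,000 µg/mL G418, 24 h at 37 °C. Threefold serial compound dilutions added in DMEM without G418, 4 days at 37 °C. Monolayers PBS-washed, lysed in RLT buffer, replicon RNA measured by quantitative real-time PCR. EC50 = 50% reduction in HCV RNA versus untreated control.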

Row | SMILES | CC50 [1] [µg/mL] | EC50 [2] [µg/mL] | Activity [3] | Activity [4] | Activity [5] | Activity [6] [%] | EC50 [7] [µg/mL]
1 | NC(=O)c1nc(C#CC2(O)CCCC2)n(COCCO)n1 | > 50 | > 50 | – | – | – | – | –
2 | NC(=O)c1nc(C#CCCCCl)n(COCCO)n1 | > 50 | > 50 | – | – | – | – | –
3 | NC(=O)c1nc(C#Cc2cccc(F)c2)n(COCCO)n1 | 29 (≈ 95.3 µM) | 10 (≈ 32.9 µM) | – | – | – | – | –
4 | NC(=O)c1nc(C#Cc2ccc(F)cc2)n(COCCO)n1 | > 50 | 22 (≈ 72.3 µM) | Not toxic | Not toxic | Not toxic | – | –
5 | NC(=O)c1nc(C#Cc2ccc(C(F)(F)F)cc2)n(COCCO)n1 | 20 (≈ 56.5 µM) | 5 (≈ 14.1 µM) | – | – | – | – | –
6 | Cc1ccc(C#Cc2nc(C(N)=O)nn2COCCO)cc1 | > 50 | 16 (≈ 53.3 µM) | – | – | – | < 80 | –
7 | NC(=O)c1nc(C#CC2(O)CCCCC2)n(COCCO)n1 | > 50 | > 50 | – | – | – | – | –
8 | NC(=O)c1nc(C#Cc2ccccc2F)n(COCCO)n1 | > 50 | 20 (≈ 65.7 µM) | – | – | – | < 80 | –
9 | CCCCCc1ccc(C#Cc2nc(C(N)=O)nn2COCCO)cc1 | 25 (≈ 70.1 µM) | 22 (≈ 61.7 µM) | – | – | – | – | –
10 | COc1ccc(C#Cc2nc(C(N)=O)nn2COCCO)cc1 | > 50 | > 50 | – | – | – | – | –
11 | NC(=O)c1ncn([C@@H]2O[C@H](CO)[C@@H](O)[C@H]2O)n1 [RIBAVIRIN] | 21 (≈ 86 µM) | 7 (≈ 28.7 µM) | – | – | – | – | –
12 | NC(=O)c1nc(C#CC2=CCCCC2)n(COCCO)n1 | > 50 | > 50 | – | – | – | – | –
13 | NC(=O)c1nc(C#Cc2ccccc2)n(COCCO)n1 | > 50 | 18 (≈ 62.9 µM) | Not toxic | Not toxic | Not toxic | – | > 50
